# Results published in ChEMBL document CHEMBL1641600, “Novel bifunctional alkylating agents, 5,10-dihydropyrrolo[1,2-b]isoquinoline derivatives, synthesis and biological activity” (Bioorg Med Chem, 2011).
# Columns and labels:
# [1] = Cytotoxicity against human OECM1 cells after 72 hrs by Alamar blue assay; type: functional, cell-based; conditions: OECM1, 72 h
# How it was run: (§1)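 H1299, PC3, OECM1 and U87 cells exposed 72 h to six or seven drug concentrations. Alamar blue added for 6 h at 37 °C; absorbance read at 570 and 600 nm. IC50 obtained from dose-effect data by the median-effect principle.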
# CCRF-CEM [2] = test: Cytotoxicity against vinblastine-resistant human CCRF-CEM cells after 72 hrs by XTT assay; type: functional, cell-based
# How it was run: (§2)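 Leukemic CCRF-CEM and its Taxol- and vinblastine-resistant sublines exposed 72 h to six or seven drug concentrations. XTT with phenazine methosulfate added for 6 h at 37 °C; absorbance read at 450 and 630 nm. IC50 obtained from dose-effect data by the median-effect principle.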
# MX1 = test: Cytotoxicity against human MX1 cells after 72 hrs by SRB assay; type: functional, cell-based; conditions: MX1, 72 h
# How it was run: (§3)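 MX-1 breast and HCT-116 colon carcinoma cells exposed 72 h to six or seven drug concentrations. Growth measured by SRB assay with microplate absorbance. IC50 obtained from dose-effect data by the median-effect principle.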
# HCT-116 = test: Cytotoxicity against human HCT116 cells after 72 hrs by SRB assay; type: functional, cell-based; conditions: HCT-116, 72 h; how it was run: as §3
# CCRF-CEM [3] = test: Ratio of IC50 for Taxol-resistant human CCRF-CEM cells to IC50 for human CCRF-CEM cells
# [4] = Cytotoxicity against human H1299 cells after 72 hrs by Alamar blue assay; type: functional, cell-based; conditions: NCI-H1299, 72 h; how it was run: as §1
# PC-3 = test: Cytotoxicity against human PC3 cells after 72 hrs by Alamar blue assay; type: functional, cell-based; conditions: PC-3, 72 h; how it was run: as §1
# CCRF-CEM [5] = test: Cytotoxicity against human CCRF-CEM cells after 72 hrs by XTT assay; type: functional, cell-based; how it was run: as §2
# [6] = Cytotoxicity against human U87 cells after 72 hrs by Alamar blue assay; type: functional, cell-based, U-87MG ATCC; conditions: U-87 MG; how it was run: as §1
# CCRF-CEM [7] = test: Cytotoxicity against Taxol-resistant human CCRF-CEM cells after 72 hrs by XTT assay; type: functional, cell-based; how it was run: as §2
Compound,IC50 [1] [µM],IC50 (CCRF-CEM [2]) [µM],IC50 (MX1) [µM],IC50 (HCT-116) [µM],Ratio IC50 (CCRF-CEM [3]),IC50 [4] [µM],IC50 (PC-3) [µM],IC50 (CCRF-CEM [5]) [µM],IC50 [6] [µM],IC50 (CCRF-CEM [7]) [µM]
CC(C)NC(=O)OCc1c(COC(=O)NC(C)C)c(-c2ccc(F)cc2)n2c1Cc1ccccc1C2,11.1,0.23,1.17,0.63,0.3,8.13,12.3,0.76,36.9,0.23
OCc1c(CO)c(-c2ccc(Cl)c(Cl)c2)n2c1Cc1ccccc1C2,–,6.42,–,–,0.57,–,–,8.44,–,4.82
CCNC(=O)OCc1c(COC(=O)NCC)c2n(c1CC)Cc1ccccc1C2,–,0.24,–,–,0.48,–,–,0.44,–,0.21
OCc1c(CO)c(-c2ccccc2)n2c1Cc1ccccc1C2,–,0.29,–,–,0.99,–,–,0.51,–,0.5
COc1cc(-c2c(CO)c(CO)c3n2Cc2ccccc2C3)cc(OC)c1OC,–,2.78,–,–,1.45,–,–,1.97,–,2.88
CCNC(=O)OCc1c(COC(=O)NCC)c(-c2ccc(Cl)c(Cl)c2)n2c1Cc1ccccc1C2,–,1.19,–,–,0.38,–,–,2.37,–,0.9
CCNC(=O)OCc1c(COC(=O)NCC)c(-c2ccc(Cl)cc2)n2c1Cc1ccccc1C2,25.3,0.57,1.69,0.62,0.59,37.2,11,0.59,33.6,0.35
CC(=O)O[C@H]1C(=O)[C@@]2(C)[C@H]([C@H](OC(=O)c3ccccc3)[C@]3(O)C[C@H](OC(=O)[C@H](O)[C@@H](NC(=O)c4ccccc4)c4ccccc4)C(C)=C1C3(C)C)[C@]1(OC(C)=O)CO[C@@H]1C[C@@H]2O [PACLITAXEL],–,–,–,–,330,–,–,–,–,–
CCNC(=O)OCc1c(COC(=O)NCC)c(-c2cc(OC)c(OC)c(OC)c2)n2c1Cc1ccccc1C2,–,3.13,–,–,1.52,–,–,1.41,–,2.14
OCc1c(CO)c(-c2ccc(F)c(F)c2)n2c1Cc1ccccc1C2,–,0.95,6.99,3.21,1.11,–,–,1.14,–,1.26
CC(C)NC(=O)OCc1c(COC(=O)NC(C)C)c(-c2ccc(F)c(F)c2)n2c1Cc1ccccc1C2,–,0.61,–,–,0.58,–,–,1.33,–,0.78
Cc1c(COC(=O)NC(C)C)c(COC(=O)NC(C)C)c2n1Cc1ccccc1C2,11.8,0.14,1.28,1.38,0.84,9.77,16.9,0.27,26.6,0.23
CC(C)NC(=O)OCc1c(COC(=O)NC(C)C)c(-c2ccc(Cl)c(Cl)c2)n2c1Cc1ccccc1C2,–,1.35,–,–,0.69,–,–,3.55,–,2.47
CCNC(=O)OCc1c(COC(=O)NCC)c(-c2ccccc2)n2c1Cc1ccccc1C2,–,0.23,–,–,1.01,–,–,0.26,–,0.26
COc1ccc(-c2c(CO)c(CO)c3n2Cc2ccccc2C3)cc1OC,–,0.62,–,–,0.69,–,–,1.1,–,0.76
CC(C)NC(=O)OCc1c(COC(=O)NC(C)C)c(-c2ccccc2)n2c1Cc1ccccc1C2,–,0.25,–,–,0.5,–,–,0.45,–,0.23
OCc1c(CO)c(-c2ccc(F)cc2)n2c1Cc1ccccc1C2,6.99,0.49,4.01,2.46,1.72,8.76,5.93,0.51,23.2,0.88
OCc1c(CO)c(-c2ccc(Cl)cc2)n2c1Cc1ccccc1C2,12.1,0.72,3.28,3.06,1.28,24.7,9.85,0.6,26.7,0.77

Compound,IC50 [1] [µM],IC50 (CCRF-CEM [2]) [µM],IC50 (MX1) [µM],IC50 (HCT-116) [µM],Ratio IC50 (CCRF-CEM [3]),IC50 [4] [µM],IC50 (PC-3) [µM],IC50 (CCRF-CEM [5]) [µM],IC50 [6] [µM],IC50 (CCRF-CEM [7]) [µM]
CCNC(=O)OCc1c(COC(=O)NCC)c(-c2ccc(OC)cc2)n2c1Cc1ccccc1C2,10.5,0.35,1.27,0.75,0.58,27.6,18.5,0.37,17.1,0.22
CCNC(=O)OCc1c(COC(=O)NCC)c2n(c1C)Cc1ccccc1C2,11.3,0.12,2.27,0.9,0.48,19.4,15.5,0.24,13.9,0.11
CCNC(=O)OCc1c(COC(=O)NCC)c(-c2ccc(F)c(F)c2)n2c1Cc1ccccc1C2,–,0.67,–,–,0.6,–,–,2.08,–,1.25
CNC(=O)OCc1c(COC(=O)NC)c(-c2ccc(F)c(F)c2)n2c1Cc1ccccc1C2,–,0.47,2.73,0.36,0.91,–,–,0.49,–,0.45
CNC(=O)OCc1c(COC(=O)NC)c(-c2ccc(Cl)cc2)n2c1Cc1ccccc1C2,–,0.16,1.18,0.04,1.18,–,–,0.19,–,0.22
CC[C@]1(O)C[C@@H]2CN(CCc3c([nH]c4ccccc34)[C@@](C(=O)OC)(c3cc4c(cc3OC)N(C)[C@H]3[C@@](O)(C(=O)OC)[C@H](OC(C)=O)[C@]5(CC)C=CCN6CC[C@]43[C@@H]65)C2)C1 [VINBLASTINE],–,–,–,–,106.2,–,–,–,–,–
COc1ccc(-c2c(COC(=O)NC(C)C)c(COC(=O)NC(C)C)c3n2Cc2ccccc2C3)cc1OC,–,0.77,–,–,0.46,–,–,1.29,–,0.6
CCNC(=O)OCc1c(COC(=O)NCC)c(-c2ccc(OC)c(OC)c2)n2c1Cc1ccccc1C2,–,0.65,–,–,0.75,–,–,1.07,–,0.81
COc1ccc(-c2c(COC(=O)NC(C)C)c(COC(=O)NC(C)C)c3n2Cc2ccccc2C3)cc1,8.83,0.16,0.98,0.97,0.56,13.2,6.79,0.34,21,0.19
CCc1c(CO)c(CO)c2n1Cc1ccccc1C2,–,0.19,–,–,1.15,–,–,0.18,–,0.21
CNC(=O)OCc1c(COC(=O)NC)c2n(c1C)Cc1ccccc1C2,–,0.08,1.68,1.17,0.86,–,–,0.13,–,0.11
COc1cc(-c2c(COC(=O)NC(C)C)c(COC(=O)NC(C)C)c3n2Cc2ccccc2C3)cc(OC)c1OC,–,1.42,–,–,1.35,–,–,0.89,–,1.2
CCNC(=O)OCc1c(COC(=O)NCC)c(-c2ccc(F)cc2)n2c1Cc1ccccc1C2,12.5,0.57,1.51,0.79,1.39,3.94,9.59,0.31,28.4,0.43
CC(C)NC(=O)OCc1c(COC(=O)NC(C)C)c(-c2ccc(Cl)cc2)n2c1Cc1ccccc1C2,26.1,0.57,1.7,0.69,1.16,25.2,9.97,0.54,22.7,0.63
CNC(=O)OCc1c(COC(=O)NC)c(-c2ccc(OC)cc2)n2c1Cc1ccccc1C2,–,0.09,1.33,1.07,0.72,–,–,0.18,–,0.13
COc1ccc(-c2c(CO)c(CO)c3n2Cc2ccccc2C3)cc1,6.12,0.11,1.99,1.13,1.02,13.9,10.9,0.23,10.6,0.25
CCc1c(COC(=O)NC(C)C)c(COC(=O)NC(C)C)c2n1Cc1ccccc1C2,–,0.18,–,–,0.56,–,–,0.57,–,0.32
